The values that follow come from ChEMBL document CHEMBL1130011, “Chemical and biological studies on a series of novel (trans-(1R,2R)-, trans-(1S,2S)-, and cis-1,2-diaminocyclohexane)platinum(IV) carboxylate complexes” (J Med Chem, 1997).

Holding throughout (type): functional, organism-based
For assay [1], the system named is Mus musculus. The assay is described as follows: Antitumor activity against L1210/0 leukemia cells in mice at the optimal dose of 200 mg/kg/injection (median survival time of [treated mice/control mice]). The method in brief:
(§1)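 Male B6D2F1 (C57BL/6 × DBA/2) mice were inoculated ip with 1 × 10^5 leukemia cells on day 0. Drug was given ip on days 1, 5 and 9, prepared in water or 0.9% NaCl and administered immediately, over a dose range of 0.5–200 mg/kg/injection. Animals were monitored daily. %T/C = median survival of treated × 100/median survival of controls. Cures were mice alive at day 60.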

For assay [2], the system named is Mus musculus. Kind of assay: Antitumor activity against L1210/cisplatin leukemia cells in mice at the optimal dose of 200 mg/kg/injection (median survival time of [treated mice/control mice]). The method in brief: as §1
Assay [3] deals with Mus musculus. The assay is described as follows: Antitumor activity against M5076 reticulosarcoma grown subcutaneously in mice at the optimal dose of 200 mg/kg/injection. The method in brief: (§2)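 Male B6D2F1 (C57BL/6 × DBA/2) mice received 1 × 10^7 M5076 cells sc on day 0. Drug was given ip on days 5, 9, 13 and 17, prepared in water or 0.9% NaCl and given immediately, over a dose range of 0.5–200 mg/kg/injection. Animals were monitored daily. Results are expressed as %T/C (median survival ratio × 100) or as tumor growth delay.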

Assay [4] relates to Mus musculus. Kind of assay: Antitumor activity against L1210/0 leukemia cells in mice at the optimal dose of 100 mg/kg/injection (median survival time of [treated mice/control mice]). In short, it runs like this: as §1
The subject of assay [5] is Mus musculus. The assay is described as follows: Antitumor activity against L1210/cisplatin leukemia cells in mice at the optimal dose of 50 mg/kg/injection (median survival time of [treated mice/control mice]). In short, it runs like this: as §1
Assay [6] has as its system Mus musculus. The assay is described as follows: Antitumor activity against M5076 reticulosarcoma grown subcutaneously in mice at the optimal dose of 100 mg/kg/injection. In short, it runs like this: as §2
The subject of assay [7] is Mus musculus. The assay is described as follows: Antitumor activity against L1210/0 leukemia cells in mice at the optimal dose of 75 mg/kg/injection (median survival time of [treated mice/control mice]). In short, it runs like this: as §1
The test system of assay [8] is Mus musculus. Kind of assay: Antitumor activity against L1210/cisplatin leukemia cells in mice at the optimal dose of 75 mg/kg/injection (median survival time of [treated mice/control mice]). The method in brief:
as §1

Assay [9] relates to Mus musculus. Kind of assay: Antitumor activity against L1210/0 leukemia cells in mice at the optimal dose of 50 mg/kg/injection (median survival time of [treated mice/control mice]). The method in brief:
as §1

The test system of assay [10] is Mus musculus. Kind of assay: Antitumor activity against L1210/0 leukemia cells in mice at the optimal dose of 25 mg/kg/injection (median survival time of [treated mice/control mice]). In short, it runs like this: as §1
Assay [11] concerns Mus musculus. Kind of assay: Antitumor activity against L1210/cisplatin leukemia cells in mice at the optimal dose of 25 mg/kg/injection (median survival time of [treated mice/control mice]). In short, it runs like this: as §1
Assay [12] has as its system Mus musculus. Kind of assay: Antitumor activity against L1210/cisplatin leukemia cells in mice at the optimal dose of 100 mg/kg/injection (median survival time of [treated mice/control mice]). The method in brief:
as §1

For assay [13], the system named is Mus musculus. Kind of assay: Antitumor activity against L1210/0 leukemia cells in mice at the optimal dose of 5 mg/kg/injection (median survival time of [treated mice/control mice]). The method in brief:
as §1

For assay [14], the system named is Mus musculus. Kind of assay: Antitumor activity against L1210/cisplatin leukemia cells in mice at the optimal dose of 5 mg/kg/injection (median survival time of [treated mice/control mice]). The method in brief:
as §1

Assay [15] has as its system Mus musculus. Kind of assay: Antitumor activity against M5076 reticulosarcoma grown subcutaneously in mice at the optimal dose of 5 mg/kg/injection. The method in brief: as §2

Take “Platinum IV (trans-(1R,2R)-diaminecyclohexyl)-trans-(acetate)2 (1,1-cyclobutanedicarboxylate)”: the T/C (commonly the ratio of treated to control) with Mus musculus [1] was 112%; in the assay with Mus musculus [2], 100%. For the same substance, in the assay on Mus musculus [3], the Tumor growth delay came to 15.8 days.
Consider “Platinum IV (trans-(1R,2R)-diaminecyclohexyl)-trans-(acetate)2”, for which the T/C came to 265% in the assay on Mus musculus [4] and 144% in the assay with Mus musculus [5]. In addition, the Tumor growth delay in the assay with Mus musculus [6] came to 19.5 days.
For “Platinum IV (cis-1,2-diaminecyclohexyl)-trans-(acetate)2 (malonate)”, the T/C with Mus musculus [1] was 206%.
On to CARBOPLATIN, for which the T/C with Mus musculus [7] worked out at 147%; in the assay on Mus musculus [8], 111%.
Substance “Platinum IV (cis-1,2-diaminecyclohexyl)-trans-(acetate)2 (1,1-cyclobutanedicarboxylate)” had a T/C with Mus musculus [1] of 112%.
“Platinum IV (trans-(1R,2R)-diaminecyclohexyl) (acetate)4”: the T/C in the assay with Mus musculus [1] worked out at 206%.
For “Platinum IV (trans-(1R,2R)-diaminecyclohexyl)-trans-(trifluoroacetate)2 (oxalate)”, the T/C with Mus musculus [9] was greater than 700%; with Mus musculus [5] it was 176%.
In the assay on Mus musculus [1], [Pt(O2CCH3)4(dach)]dach came in with a T/C of 182%.
For the substance “Platinum IV (cis-1,2-diaminecyclohexyl)-trans-(acetate)2 (oxalate)”, the T/C in the assay with Mus musculus [4] amounted to 159%.
For “Platinum IV (trans-(1R,2R)-diaminecyclohexyl)-trans-(trifluoroacetate)2 (acetate)4”, the T/C with Mus musculus [10] came out at 218%; in the assay on Mus musculus [11], 148%.
For the substance “Platinum IV (trans-(1R,2R)-diaminecyclohexyl)-trans-(trifluoroacetate)2 (1,1-cyclobutanedicarboxylate)”, the T/C amounted to 253% with Mus musculus [1] and 205% in the assay with Mus musculus [12].
Regarding “Platinum IV (trans-(1R,2R)-diaminecyclohexyl)-trans-(acetate)2 (cyclobutanecarboxylate)2”, the T/C was 206% in the assay with Mus musculus [4] and 157% with Mus musculus [5].
For the substance “Platinum IV (trans-(1S,2S)-diaminecyclohexyl) (acetate)4”, the T/C in the assay with Mus musculus [1] was determined as 194%.
Consider “Platinum IV (trans-(1R,2R)-diaminecyclohexyl)-trans-(acetate)2 (oxalate)”, for which, in the assay on Mus musculus [9], the T/C is 171%.
The substance “Platinum IV (trans-(1S,2S)-diaminecyclohexyl)-trans-(acetate)2 (cyclobutanecarboxylate)2” returned a T/C with Mus musculus [9] of 182%.
As to “Platinum IV (trans-(1R,2R)-diaminecyclohexyl)-trans-(acetate)2 (methylmalonate)”, the T/C with Mus musculus [1] came to 147%; in the assay on Mus musculus [2] it was 93%. In the assay on Mus musculus [3], this substance showed a Tumor growth delay of 21.3 days.
For the substance CISPLATIN, the T/C is 300% in the assay on Mus musculus [13] and 100% in the assay on Mus musculus [14]. Besides, the Tumor growth delay in the assay on Mus musculus [15] came out at 16.3 days.
On to “Platinum IV (trans-(1S,2S)-diaminecyclohexyl)-trans-(acetate)2 (oxalate)”, for which the T/C in the assay with Mus musculus [9] turned out to be 135%.
